From ChEMBL document CHEMBL4665779, “Novel 2-Substituted 3-Hydroxy-1,6-dimethylpyridin-4(1H)-ones as Dual-Acting Biofilm Inhibitors of Pseudomonas aeruginosa” (J Med Chem, 2020) come the findings set out here.

Active and inactive are the calls of the source. No cut-off for these calls is given here.

In data set [1] the test system is Pseudomonas aeruginosa. The experiment in a line: Inhibition of biofilm formation in multidrug resistant Pseudomonas aeruginosa FB at 1.25 uM relative to control. It is filed as functional.
Data set [2] has as its system Pseudomonas aeruginosa. The data set can be described thus: Inhibition of biofilm formation in multidrug resistant Pseudomonas aeruginosa FB at 2.5 uM relative to control. Type of data set: functional.
The test system of data set [3] is Pseudomonas aeruginosa. The experiment in a line: Inhibition of biofilm formation in multidrug resistant Pseudomonas aeruginosa FB at 10 uM relative to control. Type of data set: functional.
Data set [4] deals with Pseudomonas aeruginosa. The data set can be described thus: Inhibition of biofilm formation in multidrug resistant Pseudomonas aeruginosa FB at 5 uM relative to control. It is filed as functional.
The subject of data set [5] is Pseudomonas aeruginosa. The data set can be described thus: Inhibition of biofilm formation in multidrug resistant Pseudomonas aeruginosa FB at 20 uM relative to control. Type of data set: functional.
For data set [6], the system named is Pseudomonas aeruginosa. The data set can be described thus: Inhibition of biofilm formation in multidrug resistant Pseudomonas aeruginosa 1129 at 1.25 uM relative to control. Type of data set: functional.
Data set [7] relates to Pseudomonas aeruginosa. The experiment in a line: Inhibition of biofilm formation in multidrug resistant Pseudomonas aeruginosa 1129 at 5 uM relative to control. It is filed as functional.
Data set [8] deals with Pseudomonas aeruginosa. The experiment in a line: Inhibition of biofilm formation in multidrug resistant Pseudomonas aeruginosa 1129 at 10 uM relative to control. Type of data set: functional.
The subject of data set [9] is Pseudomonas aeruginosa. The data set can be described thus: Inhibition of biofilm formation in multidrug resistant Pseudomonas aeruginosa 1121 at 1.25 uM relative to control. It is filed as functional.
For data set [10], the system named is Pseudomonas aeruginosa. The experiment in a line: Antibacterial activity against Pseudomonas aeruginosa infected in human L02 assessed as increase in cell survival pretreated for 24 hrs followed by cell addition and measured 4 hrs post-infection by MTT assay. It is filed as functional, organism-based. Particulars: dose microM 1.25-20, time 28.0 hrs. The method in brief: (§1)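 P. aeruginosa cultures were grown with 0, 1.25, 2.5, 5, 10 or 20 μM compound for 24 h at 37 °C with shaking. Washed cells (in DMEM) were infected at MOI 100 for 4 h. Bacteria were then killed with 500 μg/mL gentamycin for 2 h, and cells were given 500 μg/mL MTT for 16 h. Formazan was dissolved in DMSO and read at 570 nm.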

In data set [11] the test system is Pseudomonas aeruginosa. The data set can be described thus: Antibacterial activity against Pseudomonas aeruginosa infected in African green monkey Vero cells assessed as increase in cell survival pretreated for 24 hrs followed by cell addition and measured 4 hrs post-infection by MTT assay. It is filed as functional, organism-based. Particulars: dose microM 1.25-20, time 28.0 hrs. The gist of the method: as §1

For a further data set, the system named is Vero. The data set can be described thus: Cytotoxicity against African green monkey Vero cells assessed as reduction in cell viability up to 50 uM after 16 hrs by MTT assay. Particulars: chlorocebus sabaeus. Type of data set: cell-based. The method in brief: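 Vero or LO2 cells were seeded at 5000–15000 cells/well for 16 h, PBS-washed, then exposed to compound in DMEM at 37 °C and 5% CO2 for 16 h. MTT (20 μL of 5 mg/mL) was added for 3 h, and formazan was dissolved in DMSO and read at 570 nm. Triplicate; mean ± SD.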

Data set [12] deals with Pseudomonas aeruginosa. The experiment in a line: Inhibition of twitching motility in Pseudomonas aeruginosa PAO1 assessed at 1.25 to 20 uM measured after 16 hrs. Particulars: dose microM 1.25-20, time 16.0 hrs. Type of data set: functional. The gist of the method:
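Plates of LB with 1% agar, 0.5% casamino acids and 0.5% glucose contained compound at 0–20 μM. After drying 1 h, 1 μL PAO1 (OD600 1) was inoculated at the plate bottom and incubated 16 h at 37 °C. Three independent experiments.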

Data set [13] concerns the target Elastase (Pseudomonas aeruginosa (strain ATCC 15692 / PAO1 / 1C / PRS 101 / LMG12228)) (UniProt P14756). The data set can be described thus: Inhibition of lasB fluorescence in Pseudomonas aeruginosa PAO1 transfected with GFP by measuring fluorescence intensity every 15 mins for 12 hrs by microtiter plate reader assay. Particulars: dose microM 1.25-20, time 12.0 hrs. The gist of the method: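 PAO1-gfp, PAO1-lasB-gfp, PAO1-rhlA-gfp or PAO1-pqsA-gfp reporters were grown overnight in LB, then diluted in ABTGC medium to OD600 0.02, with compound at 1.25–20 μM. Controls were 0.1% DMSO and a blank. OD600 and GFP fluorescence (ex 485/em 535 nm) were read every 15 min for at least 12 h at 37 °C; triplicate.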

Data set [14] relates to Pseudomonas aeruginosa PA14. The experiment in a line: Inhibition of quorum sensing system PQS in Pseudomonas aeruginosa PA14 assessed as reduction in pyocyanin production measured after 48 hrs. Particulars: dose microM 1.25-20, time 48.0 hrs. The method in brief: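 PA14 culture standardized to OD600 0.05 was diluted 100-fold in LB and grown 48 h at 37 °C with shaking, with compound at 1.25–20 μM. Cleared supernatant was extracted with chloroform (4:1), then back-extracted into 0.2 M HCl. A520 was read and normalized to final OD600.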

For data set [15], the system named is Pseudomonas aeruginosa PAO1. The data set can be described thus: Inhibition of quorum sensing system las in Pseudomonas aeruginosa PAO1 assessed as reduction in elastase production at 1.25 to 20 uM after 24 hrs by BODIPY fluorophore based fluorescence assay. Particulars: dose microM 1.25-20, time 24.0 hrs. The gist of the method:
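PAO1 in LB at OD600 0.01 was incubated with compound (0–20 μM) for 24 h at 37 °C with shaking. The centrifuged supernatant was mixed with BODIPY FL-labelled DQ elastin substrate. Fluorescence (ex 490/em 520 nm) was read every 10 min for 5 h.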

Data set [16] deals with Pseudomonas aeruginosa. The data set can be described thus: Antibiofilm activity against Pseudomonas aeruginosa PAO1 harboring sigma factor-Pvds mutant assessed as inhibition of biofilm formation at 20 uM relative to control. It is filed as functional.
The test system of data set [17] is Pseudomonas aeruginosa PAO1. The data set can be described thus: Induction of iron chelation in Pseudomonas aeruginosa PAO1 assessed as increase in intracellular pyochelin level at 1.25 to 20 uM in presence of 50 uM FeCl3 by fluorescence microplate reader assay. Particulars: dose microM 1.25-20. It is filed as cell-based. The gist of the method:
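PAO1 overnight LB culture was diluted in ABTGC medium to OD600 0.02 ([…]), with compound at 0–20 μM, in medium containing 10 or 50 μM FeCl3. Plates were kept at 37 °C in a plate reader recording OD600, pyoverdine fluorescence (ex 400/em 447 nm) and pyochelin fluorescence (ex 350/em 430 nm). Triplicate.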

In data set [18] the test system is Pseudomonas aeruginosa PAO1. The experiment in a line: Induction of iron chelation in Pseudomonas aeruginosa PAO1 assessed as increase in iron deficiency by measuring ferric ion concentration inductively coupled plasma mass spectrometry. Particulars: dose microM 1.25-20. The method in brief:
(§2)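 PAO1 (OD600 0.05) was diluted 1:100 into ABTGC medium and grown 24 h at 37 °C with shaking, with compound; DFP at 20 μM was the reference. Pellets were washed twice in HEPES and lysed with lysozyme in 50 mM HEPES plus sonication for 30 min. Lysates were digested with 1 M nitric acid, centrifuged, and analysed by ICP-MS. Mean ± SD, triplicate.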

Data set [19] has as its system Pseudomonas aeruginosa PAO1. The experiment in a line: Induction of iron chelation in Pseudomonas aeruginosa PAO1 assessed as increase in iron deficiency by measuring change in total ferric ion concentration at 20 uM by inductively coupled plasma mass spectrometry (reference value: 1.91 +/- 0.8 uM).
The subject of data set [20] is Pseudomonas aeruginosa PAO1. The experiment in a line: Induction of iron chelation in Pseudomonas aeruginosa PAO1 assessed as increase in iron deficiency by measuring change in total ferric ion concentration at 2.5 uM by inductively coupled plasma mass spectrometry (reference value: 1.91 +/- 0.8 uM). The gist of the method:
as §2

Data set [21] is described as follows: Growth inhibition of Pseudomonas aeruginosa PAO1 at 1.25 to 20 uM measured after 10 hrs in ABTGC media. Particulars: dose 1.25-20 µM.
Data set [22] has as its system Pseudomonas aeruginosa. The data set can be described thus: Antibiofilm activity against Pseudomonas aeruginosa PAO1 assessed as inhibition of biofilm formation after 18 hrs by crystal violet staining based assay. It is filed as functional, organism-based. Particulars: PAO1, 18 h.

Chain of Elastase (Pseudomonas aeruginosa (strain ATCC 15692 / PAO1 / 1C / PRS 101 / LMG12228)) (P14756 198-498 limits assumed): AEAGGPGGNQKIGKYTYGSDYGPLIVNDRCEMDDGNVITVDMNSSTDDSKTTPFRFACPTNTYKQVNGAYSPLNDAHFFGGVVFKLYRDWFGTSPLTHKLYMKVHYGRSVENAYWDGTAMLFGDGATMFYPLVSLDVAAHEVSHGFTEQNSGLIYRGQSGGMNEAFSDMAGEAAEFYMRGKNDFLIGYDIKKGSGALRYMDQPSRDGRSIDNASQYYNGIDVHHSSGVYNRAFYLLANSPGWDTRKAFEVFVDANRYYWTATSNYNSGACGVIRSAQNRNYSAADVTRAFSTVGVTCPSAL

`CCCCCCC(=O)NCc1c(O)c(=O)cc(C)n1C`: the inhibition at 1.25 µM in the data set with Pseudomonas aeruginosa [1] was -5.12%; with Pseudomonas aeruginosa [6], 12.7%; with Pseudomonas aeruginosa [9], 11.8%. Besides, the inhibition at 2.5 µM with Pseudomonas aeruginosa [2] is -8.67%. Moreover, the inhibition at 10 µM in the data set with Pseudomonas aeruginosa [3] came out at 18.4%; in the data set on Pseudomonas aeruginosa [8] it was 30.4%. In addition, the inhibition at 5 µM was found to be 3.57% in the data set with Pseudomonas aeruginosa [4] and 30.6% with Pseudomonas aeruginosa [7]. Also, the inhibition at 20 µM came out at 14.4% in the data set on Pseudomonas aeruginosa [5] and 20% in the data set on Pseudomonas aeruginosa [16]. Moreover, the Activity entry was “Dose-dependent effect” in the data set on Pseudomonas aeruginosa [10]; “Dose-dependent effect” in the data set on Pseudomonas aeruginosa [11]; “Non-Toxic” with Vero; “Dose-dependent effect” in [18]; 0.88 µM in data set [19]; 1.56 µM in data set [20]. Also, the inhibition result in the data set with Pseudomonas aeruginosa [12] was “inactive”. Also, the inhibition entry in data set [13] and in data set [14] was “Dose-dependent effect” in each case. Also, the inhibition entry in data set [15] was “Active”. The outcome in data set [17] was inactive. The “growth inhibition (GI)” value in data set [21] was “Non-Toxic”. Besides, the IC50 in the data set with Pseudomonas aeruginosa [22] came out at 6.57 µM.
